Screening data (PubChem)
Sampled rows, rich in hits. Any-hit rate of the full collection: about 1.9%.
Tb hexokinase: blocks Trypanosoma brucei hexokinase 1 activity. recombinant TbHK1, G6PDH-coupled NADH A340. inhibition, % at 10 µM. hit rate 0.11% among 220,000. AID 1430;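 active = inhibition of 50% or more in the single-dose primary screen; inactive = inhibition below 50%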
Ins promoter up: MIN6 insulin promoter up-regulation; MIN6 insulin promoter-GFP reporter, high-content imaging; hits give high values; z-score at 5 µM; hit rate 0.3% among 190,000; AID 1625;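 active = z-score above 3 at 5 µM with at least 500 cells counted in the well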
Autophagy mod: modulators of autophagy. MEF GFP-LC3 puncta imaging; test concentration mostly 10 µM. hit rate 0.98% among 190,000. calls only at 10 µM (by protocol);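 active = percentage of spot-positive cells more than 3 SD above its plate mean, without a fluorescence outlier flag or 80% toxicity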;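 note: spot-positive cell cutoff set from DMSO-treated cells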
MT stabilize HCS: stabilizes microtubules in HeLa cells; HeLa tubulin immunostaining HCS, 24 h; share of cells brighter than vehicle mean+2SD; % tubulin-high responders, % at 10 µM; hit rate 0.83% among 200,000; AID 2205;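 active = plate Z-score above 3 for both tubulin-high and condensed-nucleus cell shares, with cell loss under 80%, at 10 µM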;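 note: anti alpha tubulin signal scored within the nucleus-defined area of each cell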
b-catenin transl: beta-catenin nuclear translocation modulation; HeLa beta-catenin nuclear translocation, immunofluorescence imaging; nuclear translocation activity, % at 5 µM; hit rate 0.3% among 190,000; AID 1665;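 active = nuclear translocation activity above 50% at 5 µM, with a well cell count of 50 or more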;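 note: per-cell ratio of nuclear to cytoplasmic median beta-catenin stain intensity; plate controls were DMSO negative control for no effect and GSK-3 inhibitor IX positive control for full effect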
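Test system: human HeLa cell line; Doses: 5 µM primary, 0.02–20 µM confirmation; Incubation: 24 h compound exposure, 37°C; Detection: beta-catenin immunofluorescence imaging with DAPI; Read-out: beta-catenin nuclear/cytoplasmic ratio, % activation.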
The depositor's hits bear a star.

COc1ccc(OC)c(NS(=O)(=O)c2ccc(N3CCCC3=O)cc2)c1 was read as Tb hexokinase -9, Ins promoter up -1.6, Autophagy mod active, MT stabilize HCS 22* and b-catenin transl 147*.
`CCn1c(SCC(=O)Nc2ccccc2)nnc1-c1cccs1` gave Tb hexokinase -5, Ins promoter up 0.15 and b-catenin transl -1.
Screening CCOCCOC(=O)C1=C(C)NC2=C(C(=O)CC(c3cccs3)C2)C1c1ccsc1 (configuration not stated) returned Tb hexokinase 2, Ins promoter up -0.14, Autophagy mod inactive, MT stabilize HCS 4 and b-catenin transl -1.
`COc1cc(N2CCCC2)c(OC)cc1/C=c1/sc2nc3ccccc3n2c1=O` gave Tb hexokinase -15, Ins promoter up 17*, Autophagy mod active, MT stabilize HCS 26 and b-catenin transl 26.
`Cc1ccc(NS(=O)(=O)c2ccc3[nH]c(=O)[nH]c3c2)c(C)c1` gave Tb hexokinase 3, Ins promoter up 0.51, Autophagy mod inactive, MT stabilize HCS 3 and b-catenin transl 0.
Screening O=C(N/N=C/c1ccc2c(c1)OCCO2)c1ccncc1 returned Tb hexokinase -44, Ins promoter up -0.6 and b-catenin transl 0.
Screening CN(C)S(=O)(=O)Oc1cccc(C(=O)Nc2ccc([N+](=O)[O-])cc2)c1 returned Tb hexokinase -6, Ins promoter up 3.4*, Autophagy mod inactive, MT stabilize HCS 2 and b-catenin transl -1.
Cc1ccccc1N1C(=O)CN(Cc2sccc2C)C1=S was read as Tb hexokinase 30, Ins promoter up 0.5, Autophagy mod inactive, MT stabilize HCS 3 and b-catenin transl -1.
`COc1cccc2c1OCC/C2=N\NC(=O)C(C)Oc1ccc([N+](=O)[O-])cc1` (configuration not stated) gave Tb hexokinase -13, Ins promoter up 0.13, Autophagy mod inactive, MT stabilize HCS 3 and b-catenin transl 1.
Screening O=C(O)c1cccnc1Sc1ccc(Cl)cc1 returned Tb hexokinase 0, Ins promoter up 0.32, Autophagy mod active, MT stabilize HCS 4 and b-catenin transl -5.
`Nc1cc(=O)[nH]c(N2CCN(c3ccccc3)CC2)n1` gave Tb hexokinase 0, Ins promoter up -0.44, Autophagy mod active, MT stabilize HCS 6 and b-catenin transl -2.
Screening Cc1nc(NC(=O)COC(=O)c2cc3c(s2)CCC(C)C3)c(Cl)cc1Cl (configuration not stated) returned Tb hexokinase -2, Ins promoter up 0.28, Autophagy mod inactive, MT stabilize HCS 2 and b-catenin transl -2.
For COc1ccc(CCNc2cc(N3CCN(C(=O)c4ccccc4F)CC3)ccc2[N+](=O)[O-])cc1OC the results were Tb hexokinase -6, Ins promoter up inconclusive, Autophagy mod active, MT stabilize HCS 1 and b-catenin transl 1.
COCCN1CN(S(=O)(=O)c2ccc(Cl)cc2)c2nc3ccccc3nc21 was read as Tb hexokinase -9, Ins promoter up -0.57, Autophagy mod inactive, MT stabilize HCS 4 and b-catenin transl 3.
Cc1onc(-c2c(Cl)cccc2Cl)c1C(=O)ONC(=O)c1ccccc1 was read as Tb hexokinase -6, Ins promoter up 0.85 and b-catenin transl 1.
CC(=O)C1=C(C)Nc2ncnn2C1c1ccc(Cl)cc1Cl (configuration not stated) was read as Tb hexokinase -15, Ins promoter up 3.5*, Autophagy mod inactive, MT stabilize HCS 6 and b-catenin transl -4.
Screening O=[N+]([O-])c1ccc(Cl)cc1Sc1nc2ccccc2o1 returned Tb hexokinase -2, Autophagy mod active, MT stabilize HCS 3 and b-catenin transl -1.
`O=C1CC(c2ccccc2Br)c2cc3c(cc2N1)CCC3` (configuration not stated) gave Tb hexokinase -2, Ins promoter up -0.82, Autophagy mod inactive, MT stabilize HCS 21* and b-catenin transl 1.
Screening CCOc1ncccc1C(=O)N1CCN(c2cccc(C)c2C)CC1 returned Tb hexokinase 9, Autophagy mod inactive, MT stabilize HCS 11* and b-catenin transl 186*.
Screening CCc1ccc(NC(=O)C(CC)Sc2nc3cc4c(cc3c(=O)n2Cc2ccco2)OCO4)cc1 (configuration not stated) returned Tb hexokinase 23, Ins promoter up -0.47, Autophagy mod active and MT stabilize HCS 6.
`CCOc1ccccc1C1CC(=O)Nc2cc3c(cc21)OCCO3` (configuration not stated) gave Tb hexokinase 3, Ins promoter up -0.75, Autophagy mod inactive, MT stabilize HCS 14 and b-catenin transl 1.
COc1cc(/C=N/N=C(N)N)ccc1OCc1ccc(Cl)cc1 was read as Tb hexokinase 4, Ins promoter up -4.3, Autophagy mod inactive, MT stabilize HCS 67* and b-catenin transl 2.
COc1ccc(C2CC(=O)C3=C(C2)NC(C)=C(C#N)C3c2ccc(N(C)C)cc2)cc1 (configuration not stated) was read as Tb hexokinase -15, Autophagy mod active, MT stabilize HCS 2 and b-catenin transl -1.
`COc1cc(C(=O)O)nc2ccc([N+](=O)[O-])cc12` gave Tb hexokinase -7, Ins promoter up -0.45, Autophagy mod inactive, MT stabilize HCS 3 and b-catenin transl 3.
`CCCNC(=O)NC(=O)COC(=O)c1ccc(S(=O)(=O)N(C)c2ccccc2OC)cc1` gave Tb hexokinase 1, Ins promoter up 1.4, Autophagy mod inactive, MT stabilize HCS 15* and b-catenin transl -3.
Screening CCCCCCNC(=O)C(C#N)c1nc2ccccc2nc1N1CCOCC1 (configuration not stated) returned Tb hexokinase -3, Ins promoter up 0.28, Autophagy mod inactive, MT stabilize HCS 3 and b-catenin transl -4.
`CC(C)(C)OC(=O)N[C@@H](Cc1ccccc1)C(=O)N1CCC(C(=O)O)CC1` gave Tb hexokinase 1, Ins promoter up 0.31, Autophagy mod inactive, MT stabilize HCS 3 and b-catenin transl -2.
Cc1ccc(C2CC(c3ccccc3)=NN2C(=O)CSc2nnc(-c3ccncc3)n2C)o1 (configuration not stated) was read as Tb hexokinase -2, Ins promoter up 0.96, Autophagy mod inactive, MT stabilize HCS 2 and b-catenin transl -5.
For CCOC(=O)CC(NC(=O)Cc1ccc(F)cc1)c1ccccc1Cl (configuration not stated) the results were Tb hexokinase 33, Ins promoter up 0.34, Autophagy mod inactive, MT stabilize HCS 2 and b-catenin transl -2.
`O=C(c1ccc(Cl)cc1)c1cc([N+](=O)[O-])ccc1N1CCOCC1` gave Tb hexokinase -9, Ins promoter up 0.32, Autophagy mod active, MT stabilize HCS 10 and b-catenin transl 48.
Screening Clc1ccc2[nH]c3c(c2c1)CCc1cn[nH]c1-3 returned Tb hexokinase -2, Ins promoter up -1.9, Autophagy mod inactive, MT stabilize HCS 16* and b-catenin transl 13.
`CC(C)=Cc1oc2ccc([N+](=O)[O-])cc2c1N1CC(C)OC(C)C1` (configuration not stated) gave Tb hexokinase -8, Ins promoter up 0.31, Autophagy mod inactive, MT stabilize HCS 4 and b-catenin transl 0.
For O=C1c2cccc3c(N4CCCCC4)ccc(c23)C(=O)N1c1ccc(Cl)cn1 the results were Tb hexokinase 5, Autophagy mod active and MT stabilize HCS 2.
